Reference: ChEMBL document CHEMBL2440016, “Targeting the human parasite Leishmania donovani: discovery of a new promising anti-infectious pharmacophore in 3-nitroimidazo[1,2-a]pyridine series” (Bioorg Med Chem, 2013)

Experiments:
[1] = Cytotoxicity against mouse J774.1 cells after 72 hrs by MTT assay; format: cell-based; conditions: J774.1 cells
Outline: (§1)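 Cells plated in RPMI with 10% FCS, L-glutamine and penicillin/streptomycin, 24 h at 37 °C, 6% CO2. Compound dilutions then added for 72 h. MTT 0.5 mg/mL in PBS for 2 h, formazan dissolved in DMSO, A570 with 630 nm reference. Viability taken as % of untreated control. Doxorubicin served as positive control. CC50 from the dose-response curve.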

[2] = Selectivity index, ratio of CC50 for human HepG2 cells to IC50 for Leishmania donovani MHOM/IN/00/DEVI; format: functional
Outline: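 SI = HepG2 CC50 / L. donovani IC50.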

[3] = Cytotoxicity against human HepG2 cells after 72 hrs by MTT assay; format: cell-based; conditions: HepG2 cells; outline: as §1
[4] = system: Leishmania donovani; assay: Antimicrobial activity against Leishmania donovani MHOM/IN/00/DEVI promastigotes after 72 hrs by MTT assay; format: functional, organism-based; conditions: Leishmania donovani, MHOM/IN/00/DEVI, 72 h; read-out: IC50
Outline: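 Log-phase promastigotes in Schneider's medium with 20% FCS, 2 mM L-glutamine and penicillin/streptomycin, at 10⁶ parasites/mL. Compound dilutions run in duplicate, final DMSO <0.5%, 72 h at 27 °C. MTT 0.5 mg/mL for 6 h at 27 °C, formazan dissolved in DMSO, A570.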

[5] = Selectivity index, ratio of CC50 for mouse J774.1 cells to IC50 for Leishmania donovani MHOM/IN/00/DEVI; format: functional

SMILES | CC50 at 72 h [1] | Ratio CC50/IC50 [2] | CC50 at 72 h [3] | IC50 [4] | Ratio CC50/IC50 [5]
O=[N+]([O-])c1c(CS(=O)(=O)c2ccc(C(F)(F)F)cc2)nc2ccc(Br)cn12 | > 25 µM | <0.6 | 31.7 µM | > 50 µM | –
O=S(=O)(Cc1cn2cc(Cl)ccc2n1)c1ccccc1 | 13.3 µM | <0.3 | 16.5 µM | > 50 µM | <0.3
O=[N+]([O-])c1cnc2ccccn12 | > 100 µM | – | > 100 µM | > 50 µM | –
O=[N+]([O-])c1c(CS(=O)(=O)c2ccc(-c3ccccc3)cc2)nc2ccc(Br)cn12 | 54.4 µM | – | > 100 µM | > 50 µM | <1.1
CS(=O)(=O)Cc1nc2ccc(Br)cn2c1[N+](=O)[O-] | > 100 µM | – | > 100 µM | > 50 µM | –
O=S(=O)(Cc1cn2cc(Br)ccc2n1)c1ccccc1 | 6.4 µM | 0.15 | 7.3 µM | > 50 µM | <0.1
O=[N+]([O-])c1c(CCl)nc2ccccn12 | 4.8 µM | 0.6 | 8.7 µM | 15.1 µM | 0.3
O=[N+]([O-])c1c(CSc2ccccc2)nc2ccc(Br)cn12 | > 6 µM | <0.05 | 0.53 µM | > 10 µM | –
Cc1ccc(S(=O)(=O)Cc2nc3ccc(Br)cn3c2[N+](=O)[O-])cc1 | 44.3 µM | 0.13 | 5.9 µM | 44.1 µM | 1
O=[N+]([O-])c1c(CS(=O)(=O)c2ccc(F)cc2)nc2ccc(Br)cn12 | > 92.8 µM | – | > 100 µM | > 50 µM | –
O=[N+]([O-])c1c(CS(=O)(=O)c2ccc(Cl)cc2)nc2ccc(Cl)cn12 | 42.4 µM | 1.1 | > 25 µM | 23 µM | 1.8
COc1cccc2c1C(=O)c1c(O)c3c(c(O)c1C2=O)C[C@@](O)(C(=O)CO)C[C@@H]3O[C@H]1C[C@H](N)[C@H](O)[C@H](C)O1 [DOXORUBICIN] | 0.02 µM | – | – | – | –
Cc1nc2ccccn2c1[N+](=O)[O-] | > 100 µM | – | > 100 µM | > 50 µM | –
O=[N+]([O-])c1c(CS(=O)(=O)c2ccccc2)nc2ccc(I)cn12 | 27 µM | >7.9 | > 100 µM | 12.6 µM | 2.1
O=S(=O)(Cc1cn2cc(Br)ccc2n1)c1ccc(Cl)cc1 | 43.9 µM | <0.5 | 23 µM | > 50 µM | <0.9
O=S(=O)(Cc1cn2ccccc2n1)c1ccccc1 | > 100 µM | – | > 100 µM | > 50 µM | –
O=S(=O)(Cc1cn2cc(I)ccc2n1)c1ccc(Cl)cc1 | 44.2 µM | <0.8 | 39.1 µM | > 50 µM | <0.8
Cc1ccc(S(=O)(=O)Cc2cn3cc(I)ccc3n2)cc1 | 25 µM | – | > 12.5 µM | > 50 µM | <0.5
c1ccn2ccnc2c1 | > 100 µM | – | > 100 µM | > 50 µM | –

SMILES | CC50 at 72 h [1] | Ratio CC50/IC50 [2] | CC50 at 72 h [3] | IC50 [4] | Ratio CC50/IC50 [5]
O=[N+]([O-])c1c(CS(=O)(=O)c2ccccc2)nc2ccccn12 | > 100 µM | – | > 62.5 µM | > 50 µM | –
Cc1ccccc1-c1ccc2nc(CS(=O)(=O)c3ccccc3)c([N+](=O)[O-])n2c1 | 5 µM | – | > 9.4 µM | > 10 µM | <0.5
O=[N+]([O-])c1c(CS(=O)(=O)c2ccc(Cl)cc2)nc2ccc(I)cn12 | 43.6 µM | >1.7 | > 50 µM | 29.1 µM | 1.5
ClCc1cn2cc(Br)ccc2n1 | 68.4 µM | – | > 100 µM | > 50 µM | <1.4
O=[N+]([O-])c1c(CS(=O)(=O)c2ccc(Br)cc2)nc2ccc(Br)cn12 | 28.2 µM | 1.6 | 39 µM | 24.3 µM | 1.1
Cc1ccc(S(=O)(=O)Cc2nc3ccc(Cl)cn3c2[N+](=O)[O-])cc1 | > 94 µM | – | > 100 µM | > 50 µM | –
O=[N+]([O-])c1c(CS(=O)(=O)c2ccc(I)cc2)nc2ccc(Br)cn12 | 16.2 µM | <0.4 | 20.3 µM | > 50 µM | <0.3
O=[N+]([O-])c1c(CS(=O)(=O)c2ccccc2)nc2ccc(Cl)cn12 | > 100 µM | >5.5 | > 100 µM | 18.2 µM | >5.5
O=[N+]([O-])c1c(CCl)nc2ccc(Br)cn12 | 4.9 µM | 1.6 | 15.6 µM | 9.6 µM | 0.5
COc1cc(-c2ccc3nc(CS(=O)(=O)c4ccccc4)c([N+](=O)[O-])n3c2)cc(OC)c1OC | 5 µM | <0.7 | 34.7 µM | > 50 µM | <0.1
COc1ccc(S(=O)(=O)Cc2nc3ccc(Br)cn3c2[N+](=O)[O-])cc1 | > 92.5 µM | – | > 100 µM | > 50 µM | –
O=S(=O)(Cc1cn2cc(Cl)ccc2n1)c1ccc(Cl)cc1 | 68.7 µM | <1.4 | 71.5 µM | > 50 µM | <1.3
Cc1ccc(S(=O)(=O)Cc2cn3cc(Br)ccc3n2)cc1 | 20.9 µM | <0.6 | 28.9 µM | > 50 µM | <0.4
ClCc1cn2ccccc2n1 | > 100 µM | – | > 100 µM | > 50 µM | –
Cc1ccc(S(=O)(=O)Cc2cn3cc(Cl)ccc3n2)cc1 | 33.3 µM | 2 | 68.3 µM | 33.5 µM | 0.9
Cc1ccc(S(=O)(=O)Cc2nc3ccc(I)cn3c2[N+](=O)[O-])cc1 | 34.8 µM | >1.3 | > 50 µM | 39.2 µM | 0.9
O=S(=O)(Cc1cn2cc(I)ccc2n1)c1ccccc1 | 5.2 µM | <0.1 | 5 µM | > 50 µM | <0.1
O=[N+]([O-])c1c(CS(=O)(=O)c2ccc(Cl)cc2)nc2ccc(Br)cn12 | 51.1 µM | 0.12 | 5.5 µM | 45.4 µM | 1.1
